Several values for one entry are separate records, joined by “and”; a condition that tells them apart may be missing. Identical values can stand only once.
What was measured:
[1] = biological target: GABA-A receptor; anion channel; test: Displacement of [3H]flunitrazepam (FNZ) from GABA-A benzodiazepine receptor in rat forebrain
Rattus norvegicus [2] = test: Compound tested for its effect on conflict(FR) operant responding of rats at a dose of 10.0 mg/kg administered perorally.; assay type: functional; conditions: route oral
Outline: (§1)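 Cook-Davidson conflict procedure in rats given oral doses. Rats lever-press for milk reward with shock (conflict, FR) and without shock (nonconflict, VI). Value is % change in response rate, with significance set at P < 0.05. The minimally effective oral dose is taken as the dose raising conflict responding or lowering VI responding.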

Rattus norvegicus [3] = test: Minimal effective oral dose to cause VI response decrement in rats.; assay type: functional; outline: as §1
Rattus norvegicus [4] = test: Compound tested for its effect on Nonconflict(VI) operant responding of rats at a dose of 3.0 mg/kg administered perorally.; assay type: functional; conditions: route oral; outline: as §1
Rattus norvegicus [5] = test: Minimal effective oral dose to cause increase in conflict response in rats after po administration.; assay type: functional; outline: as §1
Rattus norvegicus [6] = test: Compound tested for its effect on conflict(FR) operant responding of rats at a dose of 3.0 mg/kg administered perorally.; assay type: functional; conditions: route oral; outline: as §1
Rattus norvegicus [7] = species: Rattus norvegicus; test: Anxiolytic response measured by antagonism of pentylenetetrazole discriminative stimuli in rats.; assay type: functional
Outline: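 Rats trained to discriminate a subconvulsant dose of pentylenetetrazole (PTZ) from vehicle. Test compound given 30 min before the PTZ dose. Antagonism of the PTZ stimulus is scored as the anxiolytic response. ED50 values by probit analysis, with 95% confidence limits.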

Rattus norvegicus [8] = test: Compound tested for its effect on Nonconflict(VI) operant responding of rats at a dose of 10.0 mg/kg administered perorally.; assay type: functional; conditions: route oral; outline: as §1
[9] = biological target: GABA-A receptor; anion channel (Rattus norvegicus) (UniProt O09028+P15431+P18506+P18508+P19969+P20236+P23574+P23576+P28471+P28473+P30191+P62813+P63079+P63138+Q91ZM7+Q9ES14); test: GABA ratio measured by the IC50 in the absence of GABA compared to the IC50 in the presence of GABA in rats.
Outline: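 Modified [3H]flunitrazepam binding in rat forebrain, with IC50 measured with and without GABA. Ratio = IC50 without GABA divided by IC50 with GABA.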

[10] = biological target: GABA-A receptor; anion channel; test: Displacement of [3H]flunitrazepam from GABA-A Benzodiazepine receptors in rat forebrain
Rattus norvegicus [11] = test: Compound tested for its effect on Nonconflict (VI) operant responding of rats at a dose of 30.0 mg/Kg administered perorally.; assay type: functional; outline: as §1
Rattus norvegicus [12] = test: Compound tested for its effect on conflict (FR) operant responding of rats at a dose of 30.0 mg/Kg administered perorally; assay type: functional; outline: as §1
Rattus norvegicus [13] = test: Compound tested for its effect on conflict(FR) operant responding of rats at a dose of 30.0 mg/kg administered perorally.; assay type: functional; conditions: route oral; outline: as §1
Rattus norvegicus [14] = test: Minimal effective oral dose to cause ethanol interaction in rats.; assay type: functional
Outline: (§2)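 Rotorod test of ethanol interaction in male Wistar (Crl:(WI)BR) rats, 130–160 g. Vehicle or test compound (0, 1, 3, 10 mg/kg) given orally 30 min before ethanol. Graded ethanol doses given ip 30 min before rotorod testing. Ethanol ED50 reported with confidence limits, P < 0.05.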

Rattus norvegicus [15] = test: Compound tested for its effect on Nonconflict(VI) operant responding of rats at a dose of 30.0 mg/kg administered perorally.; assay type: functional; conditions: route oral; outline: as §1
Rattus norvegicus [16] = test: Compound tested for its effect on Nonconflict (VI) operant responding of rats at a dose of 10.0 mg/Kg administered perorally.; assay type: functional; outline: as §1
Rattus norvegicus [17] = test: Interaction with ethanol in Rotarod performance at a dose of 0 mg/Kg in rats.; assay type: functional; outline: as §2
Rattus norvegicus [18] = test: Interaction with ethanol in Rotarod performance at a dose of 1 mg/Kg in rats.; assay type: functional; outline: as §2
Rattus norvegicus [19] = test: Interaction with ethanol in Rotarod performance at a dose of 3 mg/Kg in rats.; assay type: functional; outline: as §2
Rattus norvegicus [20] = test: Compound tested for its effect on Nonconflict (VI) operant responding of rats at a dose of 3.0 mg/Kg administered perorally.; assay type: functional; outline: as §1
Rattus norvegicus [21] = test: Compound tested for its effect on conflict (FR) operant responding of rats at a dose of 1.0 mg/Kg administered perorally.; assay type: functional; outline: as §1
Rattus norvegicus [22] = test: Compound tested for its effect on Nonconflict (VI) operant responding of rats at a dose of 1.0 mg/Kg administered perorally.; assay type: functional; outline: as §1
Rattus norvegicus [23] = test: Compound tested for its effect on conflict (FR) operant responding of rats at a dose of 10.0 mg/Kg administered perorally.; assay type: functional; outline: as §1
Rattus norvegicus [24] = test: Interaction with ethanol in Rotarod performance at a dose of 10 mg/Kg in rats.; assay type: functional; outline: as §2
Rattus norvegicus [25] = test: Compound tested for its effect on conflict (FR) operant responding of rats at a dose of 3.0 mg/Kg administered perorally.; assay type: functional; outline: as §1
Rattus norvegicus [26] = test: Compound tested for its effect on conflict (FR) operant responding of rats at a dose of 30.0 mg/Kg administered perorally.; assay type: functional; outline: as §1

O=C(c1ccccc1)N1CCc2nc(O)n3nc(-c4ccccc4F)nc3c2C1
IC50 [1]: 50 nM

O=C(Nc1ccccc1)N1CCc2nc(O)n3nc(-c4ccccc4F)nc3c2C1
IC50 [1]: 67 nM

Oc1nc2c(c3nc(-c4ccccc4F)nn13)CN(Cc1cccnc1)CC2
Change in response rate (Rattus norvegicus [2]): 322% | MED (Rattus norvegicus [3]): 10 mg/kg | Change in response rate (Rattus norvegicus [4]): -8% | MED (Rattus norvegicus [5]): 10 mg/kg | IC50 [1]: 0.74 nM | Change in response rate (Rattus norvegicus [6]): 129% | ED50 (Rattus norvegicus [7]): 3.65 mg/kg | Change in response rate (Rattus norvegicus [8]): -21% | GABA ratio [9]: 1.4

O=C(Cc1ccccc1)N1CCc2nc(O)n3nc(-c4ccccc4F)nc3c2C1
IC50 [1]: 140 nM

NC(=O)N1CCc2nc(O)n3nc(-c4ccccc4F)nc3c2C1
IC50 [1]: 67 nM | GABA ratio [9]: 0.74

O=C1C2C=Nc3ccccc3C2=NN1c1ccccc1 (centres undefined) [CGS-8216]
IC50 [10]: 0.45 nM | GABA ratio [9]: 0.82

Oc1nc2c(c3nc(-c4ccccc4F)nn13)CN(CCc1ccccc1)CC2
IC50 [1]: 28 nM

Oc1nc2c(c3nc(-c4ccc[nH]4)nn13)CN(Cc1ccccc1)CC2
IC50 [1]: 7.6 nM | ED50 (Rattus norvegicus [7]): 17.3 mg/kg | GABA ratio [9]: 1.65

Oc1nc2c(c3nc(-c4ccccc4F)nn13)CCCC2
MED (Rattus norvegicus [5]): 30 mg/kg | IC50 [1]: 1.7 nM | Change in response rate (Rattus norvegicus [11]): 1% | ED50 (Rattus norvegicus [7]): 2.4 mg/kg | Change in response rate (Rattus norvegicus [12]): 132%

NC(Cc1ccccc1)C(=O)N1CCc2nc(O)n3nc(-c4ccccc4F)nc3c2C1 (centres undefined)
IC50 [1]: > 100 nM

CN1C(=O)CN=C(c2ccccc2)c2cc(Cl)ccc21 [DIAZEPAM]
Change in response rate (Rattus norvegicus [2]): 425% | Change in response rate (Rattus norvegicus [13]): 257% | MED (Rattus norvegicus [3]): 10 mg/kg | MED (Rattus norvegicus [14]): 5 mg/kg | Change in response rate (Rattus norvegicus [4]): 4% | MED (Rattus norvegicus [5]): 10 mg/kg | Change in response rate (Rattus norvegicus [15]): -2% | Change in response rate (Rattus norvegicus [6]): 159% | ED50 (Rattus norvegicus [7]): 1.23 mg/kg | Change in response rate (Rattus norvegicus [8]): 30%

Oc1nc2c(c3nc(-c4ccccn4)nn13)CN(Cc1ccccc1)CC2
IC50 [1]: 20.6 nM | ED50 (Rattus norvegicus [7]): 26 mg/kg | GABA ratio [9]: 1.6

CCOC(=O)N1CCc2nc(O)n3nc(-c4ccccc4F)nc3c2C1
IC50 [1]: 12.1 nM | GABA ratio [9]: 1.1

Oc1nc2c(c3nc(-c4ccccc4)nn13)CN(Cc1ccccc1)CC2
Change in response rate (Rattus norvegicus [16]): 12% | ED50 (Rattus norvegicus [17]): 1320 mg/kg | ED50 (Rattus norvegicus [18]): 984 mg/kg | ED50 (Rattus norvegicus [19]): 832 mg/kg | MED (Rattus norvegicus [14]): 1 mg/kg | Change in response rate (Rattus norvegicus [20]): -4% | MED (Rattus norvegicus [5]): 3 mg/kg | Change in response rate (Rattus norvegicus [21]): 35% | IC50 [1]: 2.19 nM | Change in response rate (Rattus norvegicus [22]): 0% | Change in response rate (Rattus norvegicus [23]): 367% | ED50 (Rattus norvegicus [7]): 2.6 mg/kg | ED50 (Rattus norvegicus [24]): 563 mg/kg | Change in response rate (Rattus norvegicus [25]): 167% | GABA ratio [9]: 1.4

Oc1nc2c(c3nc(-c4ccccc4F)nn13)CCC2
IC50 [1]: 4.7 nM

Oc1nc2c(c3nc(-c4ccc(Cl)cc4)nn13)CN(Cc1ccccc1)CC2
Change in response rate (Rattus norvegicus [16]): 4% | MED (Rattus norvegicus [3]): 30 mg/kg | IC50 [1]: 22.4 nM | Change in response rate (Rattus norvegicus [11]): -45% | ED50 (Rattus norvegicus [7]): 6.43 mg/kg | Change in response rate (Rattus norvegicus [26]): 104% and 188% | GABA ratio [9]: 2.45
